Experimental data: ChEMBL document CHEMBL1123901, “Inhibition of delayed hypersensitivity reactions by cinnamyl 1-thioglycosides” (J Med Chem, 1987)

Key:
Type in all cases: functional
[1] = species: Cavia porcellus; test: [3H]-Thymidine uptake was determined by liquid scintillation spectroscopy in Macrophages pretreated with 500 uM of 4 at 37 degree C for 18 h; details: in the assay text read “1 mM” for “500 uM”
Procedure, shortened: (§1)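 Guinea pig PELs and irradiated (2100 rads) exudate macrophages were each preincubated with compound (1 mM or 500 μM, depending on agent) for 18 h at 37 °C, then washed. Macrophages were pulsed with OVA 100 μg/mL for 1 h at 37 °C and washed. Cells were viability-adjusted by trypan blue and mixed, with or without OVA 10 μg/mL. Culture ran 72 h at 37 °C with [3H]thymidine read by scintillation, as mean Δcpm × 10^-3.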

[2] = species: Cavia porcellus; test: Effect on guinea pig T cell proliferation was tested by measuring the incorporation of [3H]-thymidine uptake at the concentration of 0 uM
Procedure, shortened: (§2)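 Strain 2 female guinea pigs were immunized with 100 μg OVA in CFA split over the footpads. At day 14 they received mineral oil ip, and the exudate was collected 4 days later. T cells were enriched on nylon wool. 2×10^5 cells per well were cultured with 10% irradiated (2100 rads) exudate cells, OVA (10 μg/mL) and compound, for 72 h at 37 °C in 5% CO2. [3H]thymidine (1 μCi) was added 18-24 h before harvest. Triplicate wells; mean Δcpm ± SD.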

[3] = species: Cavia porcellus; test: Effect on guinea pig T cell proliferation was tested by measuring the incorporation of [3H]thymidine uptake at the concentration of 750 uM; procedure, shortened: as §2
[4] = system: Mus musculus; test: Percent reduction in mice after intraperitoneal administration 3 mg/kg
Procedure, shortened: (§3)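 DTH in A/J female mice (20-23 g): cyclophosphamide 200 mg/kg sc, then iv sensitization with 10^8 washed SRBC 3 days later. On day 6 after sensitization, one hind footpad challenged with 10^8 SRBC in 20 μL, the other given saline. Dosing ip or po to overnight-fasted mice 20 min before challenge. Swelling read at 24 and 48 h as antigen minus saline footpad (mm × 10), by constant-pressure caliper.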

[5] = system: Mus musculus; test: Percent reduction in mice after intraperitoneal administration 10 mg/kg; procedure, shortened: as §3
[6] = species: Cavia porcellus; test: [3H]thymidine uptake was determined by liquid scintillation spectroscopy in ovalbumin (OVA) pulsed compound 4 treated Macrophages
Procedure, shortened: (§4)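 Pretreatment protocol. Strain 2 female guinea pigs immunized with OVA in CFA (100 μg OVA; 0.1 mL/foot); mineral oil given ip at day 14, peritoneal exudate collected 4 days later. Nylon-wool-enriched T cells (PELs) and irradiated (2100 rads) exudate macrophages each incubated with sugar derivative 18 h at 37 °C, then washed. Macrophages pulsed with OVA 100 μg/mL for 1 h at 37 °C and washed. Viability adjusted by trypan blue; populations mixed and cultured 72 h at 37 °C. [3H]thymidine (1 μCi) added 18-24 h before harvest; read by liquid scintillation as mean Δcpm ×10^-3.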

[7] = species: Cavia porcellus; test: [3H]thymidine uptake was determined by liquid scintillation spectroscopy in compound 2 treated Macrophages; procedure, shortened: as §1
[8] = system: Mus musculus; test: Percent reduction in mice after oral administration 3 mg/kg; procedure, shortened: as §3
[9] = species: Cavia porcellus; test: Effect on guinea pig T cell proliferation was tested by measuring the incorporation of [3H]thymidine uptake at the concentration of 1000 uM; procedure, shortened: as §2
[10] = species: Cavia porcellus; test: Effect on guinea pig T cell proliferation was tested by measuring the incorporation of [3H]thymidine uptake at the concentration of 500 uM; procedure, shortened: as §2
[11] = species: Cavia porcellus; test: Effect on guinea pig T cell proliferation was tested by measuring the incorporation of [3H]-thymidine uptake at the concentration of 100 uM; procedure, shortened: as §2
[12] = species: Cavia porcellus; test: [3H]thymidine uptake was determined by liquid scintillation spectroscopy in compound 4 treated Macrophages pretreated with 500 uM of 4 at 37 degree C for 18 h; details: in the assay text read “1 mM” for “500 uM”; procedure, shortened: as §1
[13] = system: Mus musculus; test: Compound was administered intraperitoneally to mice before increase in foot-pad thickness at a dose of 30 mg/kg; details: route intraperitoneal; procedure, shortened: as §3
[14] = system: Mus musculus; test: Compound was administered intraperitoneally to mice before increase in foot-pad thickness at a dose of 10 mg/kg; details: route intraperitoneal; procedure, shortened: as §3
[15] = system: Mus musculus; test: Percent reduction in mice after oral administration 10 mg/kg; procedure, shortened: as §3
[16] = system: Mus musculus; test: Compound was administered intraperitoneally to mice before increase in foot-pad thickness at a dose of 3 mg/kg; details: route intraperitoneal; procedure, shortened: as §3
[17] = system: Mus musculus; test: Percent reduction in mice after oral administration of 30 mg/kg; procedure, shortened: as §3
[18] = species: Cavia porcellus; test: [3H]thymidine uptake was determined by liquid scintillation spectroscopy in 4 pretreated OVA pulsed Macrophages plus OVA (10 ug/mL) pretreated with 500 uM of 4 at 37 degree C for 18 h; details: in the assay text read “1 mM” for “500 uM”; procedure, shortened: as §1
[19] = species: Cavia porcellus; test: [3H]thymidine uptake was determined by liquid scintillation spectroscopy in ovalbumin pulsed Macrophages; procedure, shortened: as §4
[20] = system: Mus musculus; test: Compound was administered orally to mice before increase in foot-pad thickness at a dose of 30 mg/kg; details: route oral; procedure, shortened: as §3
[21] = species: Cavia porcellus; test: [3H]thymidine uptake was determined by liquid scintillation spectroscopy in compound 4 pretreated OVA pulsed Macrophages plus OVA (10 ug/mL); procedure, shortened: as §1
[22] = system: Mus musculus; test: Compound was administered orally to mice before increase in foot-pad thickness at a dose of 10 mg/kg; details: route oral; procedure, shortened: as §3
[23] = species: Cavia porcellus; test: Effect on guinea pig T cell proliferation was tested by measuring the incorporation of [3H]thymidine uptake at the concentration of 250 uM; procedure, shortened: as §2
[24] = system: Mus musculus; test: Compound was administered orally to mice before increase in foot-pad thickness at a dose of 3 mg/kg; details: route oral; procedure, shortened: as §3
[25] = species: Cavia porcellus; test: [3H]thymidine uptake was determined by liquid scintillation spectroscopy in Macrophages; procedure, shortened: as §1
[26] = species: Cavia porcellus; test: [3H]-Thymidine uptake was determined by liquid scintillation spectroscopy in OVA pulsed compound 4 pretreated Macrophages pretreated with 500 uM of 4 at 37 degree C for 18 h; details: in the assay text read “1 mM” for “500 uM”; procedure, shortened: as §1
[27] = species: Cavia porcellus; test: Effect on guinea pig T cell proliferation was tested by measuring the incorporation of [3H]thymidine uptake at the concentration of 10 uM; procedure, shortened: as §2
[28] = system: Mus musculus; test: Percent reduction in mice after intraperitoneal administration of 30 mg/kg; procedure, shortened: as §3
[29] = species: Cavia porcellus; test: Inhibitory activity against [3H]thymidine uptake by cinnamyl 1-thioglycosides in guinea pig T cell proliferation; details: t-cell; procedure, shortened: as §2
[30] = species: Cavia porcellus; test: [3H]-Thymidine uptake was determined by liquid scintillation spectroscopy in OVA pulsed Macrophages pretreated with 500 uM of 21 at 37 degree C for 18 h; procedure, shortened: as §1
[31] = species: Cavia porcellus; test: [3H]-Thymidine uptake was determined by liquid scintillation spectroscopy in compound 21 treated Macrophages pretreated with 500 uM of 21 at 37 degree C for 18 h; procedure, shortened: as §1
[32] = species: Cavia porcellus; test: [3H]-Thymidine uptake was determined by liquid scintillation spectroscopy in compound 21 pretreated Macrophages plus OVA (ug/mL) pretreated with 500 uM of 21 at 37 degree C for 18 h; procedure, shortened: as §1
[33] = species: Cavia porcellus; test: [3H]thymidine uptake was determined by liquid scintillation spectroscopy in 3 treated Macrophages plus OVA (10 ug/mL); procedure, shortened: as §1
[34] = species: Cavia porcellus; test: [3H]-Thymidine uptake was determined by liquid scintillation spectroscopy in Macrophages pretreated with 500 uM 21 at 37 degree C for 18 h; procedure, shortened: as §1
[35] = species: Cavia porcellus; test: [3H]-Thymidine uptake was determined by liquid scintillation spectroscopy in ovalbumin (OVA) pulsed compound 2 treated Macrophages; procedure, shortened: as §1
[36] = species: Cavia porcellus; test: [3H]thymidine uptake was determined by liquid scintillation spectroscopy in compound 21 pretreated OVA pulsed Macrophages plus OVA (10 ug/mL); procedure, shortened: as §1
[37] = species: Cavia porcellus; test: [3H]thymidine uptake was determined by liquid scintillation spectroscopy in OVA pulsed compound 21 pretreated Macrophages pretreated with 500 uM of 21 at 37 degree C for 18 h; procedure, shortened: as §1
[38] = species: Cavia porcellus; test: [3H]-Thymidine uptake was determined by liquid scintillation spectroscopy in 21 pretreated OVA pulsed Macrophages plus OVA (10 ug/mL) pretreated with 500 uM of 21 at 37 degree C for 18 h; procedure, shortened: as §1

For `CC1OC(SC/C=C/c2ccccc2)C(O)C(O)C1O` (stereo in doubt; 4), the “Delta cpm x10e-3” value [1] was 4.75, the Activity [2] was 72.8 Δcpm x10e-3 and the Activity [3] was 0.02 Δcpm x 10^-3. For the same compound, the Reduction [4] was 13%, the Reduction [5] was 47% and the “Delta cpm x10e-3” value [6] was 104.36. The “Delta cpm x10e-3” value [7] was 4.89, the Reduction [8] was 16% and the Activity [9] was 0.06 Δcpm x10e-3. The Activity [10] was 1.51 Δcpm x10e-3, the Activity [11] was 62.1 Δcpm x10e-3 and the “Delta cpm x10e-3” value [12] was 2.81. For the same compound, the Activity [13] was 2.34 mm x10, the Activity [14] was 2.78 mm x10 and the Reduction [15] was 18%. For the same compound, the Activity [16] was 4.6 mm x10, the Reduction [17] was 34% and the “Delta cpm x10e-3” value [18] was 49.95. For the same compound, the “Delta cpm x10e-3” value [19] was 141.55, the Activity [20] was 0.77 mm x10 and the “Delta cpm x10e-3” value [21] was 139.97. For the same compound, the Activity [22] was 0.96 mm x10, the Activity [23] was 5.8 Δcpm x10e-3 and the Activity [24] was 0.98 mm x10. The “Delta cpm x10e-3” value [25] was 6.67, the “Delta cpm x10e-3” value [26] was 33.97 and the Activity [27] was 93.6 Δcpm x10e-3. The Reduction [28] was 56% and the IC50 [29] was 160 µM.
With `CC1OC(SC/C=C/c2ccccc2)C(O)C(O)C1O` (stereo in doubt; 5) the Activity [2] was 147 Δcpm x10e-3, the Activity [3] was 31.8 Δcpm x 10^-3 and the Activity [9] was 17.5 Δcpm x10e-3. For the same compound, the Activity [10] was 66.6 Δcpm x10e-3, the Activity [11] was 130 Δcpm x10e-3 and the Activity [23] was 109 Δcpm x10e-3. The Activity [27] was 144 Δcpm x10e-3 and the IC50 [29] was 525 µM.
`CC1OC(SC/C=C/c2ccccc2)C(O)C(O)C1O` (stereo in doubt; 6) was tested, and the Activity [2] was 93.5 Δcpm x10e-3, the Activity [3] was 12.8 Δcpm x 10^-3 and the Activity [9] was 5.97 Δcpm x10e-3. For the same compound, the Activity [10] was 36.4 Δcpm x10e-3, the Activity [11] was 101 Δcpm x10e-3 and the Activity [23] was 59.7 Δcpm x10e-3. For the same compound, the Activity [27] was 115 Δcpm x10e-3 and the IC50 [29] was 750 µM.
With `CC1OC(SC/C=C/c2ccccc2)C(O)C(O)C1O` (stereo in doubt; 21) the Activity [2] was 89.1 Δcpm x10e-3, the Activity [3] was 0 Δcpm x 10^-3 and the “Delta cpm x10e-3” value [30] was 29.03. The “Delta cpm x10e-3” value [31] was 1.62, the “Delta cpm x10e-3” value [32] was 2.63 and the “Delta cpm x10e-3” value [7] was 2.26. The Activity [9] was 0 Δcpm x10e-3, the “Delta cpm x10e-3” value [33] was 14.22 and the Activity [10] was 0.11 Δcpm x10e-3. For the same compound, the “Delta cpm x10e-3” value [34] was 1.34, the Activity [11] was 66.3 Δcpm x10e-3 and the “Delta cpm x10e-3” value [35] was 13.97. For the same compound, the “Delta cpm x10e-3” value [19] was 45.43, the “Delta cpm x10e-3” value [36] was 11.14 and the “Delta cpm x10e-3” value [37] was 2.63. The Activity [23] was 26.7 Δcpm x10e-3, the “Delta cpm x10e-3” value [25] was 1.46 and the “Delta cpm x10e-3” value [38] was 3.82. The Activity [27] was 86.5 Δcpm x10e-3 and the IC50 [29] was 102 µM.
